In article PMC7699451 (Drug Design, Development and Therapy, 2020):
Where two headings read alike, the source gives them in different places.

Tests used:
[1] = Plasma pharmacokinetics at steady-state, LC-MS/MS, noncompartmental analysis; format: in vivo, human; settings: for MR, metabolic ratio (AUCτ,ss of metabolite/AUCτ,ss of parent) / AUCτ,ss / Cmax,ss / CLss/F / Ctrough,ss: mean ± SD, N = 34
In short: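 Oral DPP-4 inhibitor 5 mg once daily, alone for 7 days or with sulfonylurea 4 mg. Plasma was sampled pre-dose and at 1, 2, 3, 4, 5, 6, 8 and 12 h at steady state, spun at 1900 g (4°C, 10 min) and frozen below −70°C. LC-MS/MS was linear over 0.1–60 μg/L. Noncompartmental analysis: Cmax,ss observed; AUCτ,ss and CLss by the linear-log trapezoidal method.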

serum insulin = experiment: Oral glucose tolerance test, serum insulin; format: in vivo, human; settings: OGTT 75 g glucose, steady-state; mean ± SD; N = 34
In short: (§1)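 Healthy Korean men aged 19–45 years (BMI 18–27 kg/m2) in a randomized, open-label, 3-period crossover study. Treatments were oral once daily: DPP-4 inhibitor 5 mg, sulfonylurea 4 mg, or both. After an overnight fast, subjects took 75 g glucose; serum glucose and insulin were sampled at 0, 0.25, 0.5, 1, 1.5, 2 and 3 h, at baseline (day −1) and at steady state. Peaks were read directly; areas used the linear trapezoidal method. Δ values subtracted baseline at each time point.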

[2] = Safety and tolerability, adverse events; format: in vivo, human
In short: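 Adverse events, physical examinations, vital signs, 12-lead ECG and clinical laboratory tests were monitored throughout the crossover study in dosed healthy men. Investigators assessed whether each adverse event was related to treatment.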

CYP enzymes = settings: ref unpublished in-house data; cited from earlier work
[3] = Urinary excretion of evogliptin at steady-state; format: in vivo, human; settings: for CL renal: human, urine and plasma, oral
In short: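 At steady state of oral DPP-4 inhibitor 5 mg once daily, urine was collected over 0–24 h and frozen below −70°C. Parent drug was measured by LC-MS/MS (linear 5–50,000 μg/L). feτ,ss was the amount excreted unchanged divided by that day's dose. Renal clearance was the amount excreted divided by plasma AUCτ,ss.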

serum glucose = experiment: Oral glucose tolerance test, serum glucose; format: in vivo, human; settings: OGTT 75 g glucose, steady-state, mean ± SD, N = 34
In short: as §1

[4] = cited from earlier work
[5] = EVO+GLI: evogliptin 5 mg and glimepiride 4 mg once daily
[6] = EVO+GLI: evogliptin 5 mg and glimepiride 4 mg once daily, plasma
[7] = EVO: evogliptin 5 mg once daily
[8] = EVO: evogliptin 5 mg once daily, plasma
[9] = GLI: glimepiride 4 mg once daily
[10] = GLI: glimepiride 4 mg once daily, plasma

Structure (SMILES) | MR, metabolic ratio (AUCτ,ss of metabolite/AUCτ,ss of parent) [1, 5] | AUCτ,ss [1, 6] | Cmax,ss [1, 6] | MR, metabolic ratio (AUCτ,ss of metabolite/AUCτ,ss of parent) [1, 7] | AUCτ,ss [1, 8] | Cmax,ss [1, 8] | AUEC, area under the serum insulin-time curve (serum insulin) | Emax, maximum serum insulin level (serum insulin) | ΔAUEC, difference in the area under the serum insulin-time curve from baseline (serum insulin) | ΔEmax, difference in maximum serum insulin level from baseline (serum insulin) | 2 h PBG, 2 hour postprandial blood glucose (serum glucose) | AUGC, area under the serum glucose-time curve (serum glucose) [mg·h/dL] | ΔAUGC, difference in the area under the serum glucose-time curve from baseline (serum glucose) | ΔGmax, difference in maximum serum glucose level from baseline (serum glucose) | CLss/F [1, 5] | Ctrough,ss [1, 6] | half-life ([1]; human, plasma, oral) [h] | also measured
CC(C)(C)OC[C@@H]1C(=O)NCCN1C(=O)C[C@H](N)[C@@H](O)c1cc(F)c(F)cc1F [Evogliptin M7, 4(S)-hydroxyevogliptin] | 0.09 ± 0.02 (0.04–0.13) | 10.1 ± 2.8 (5.5–17) μg·h/L | 0.7 ± 0.2 (0.4–1.0) μg/L | 0.09 ± 0.02 (0.03–0.12) | 9.8 ± 2.4 (6.3–14.6) μg·h/L | 0.7 ± 0.2 (0.4–1.2) μg/L |  |  |  |  |  |  |  |  |  |  |  | 
CC(C)(C)OC[C@@H]1C(=O)NCCN1C(=O)C[C@H](N)[C@H](O)c1cc(F)c(F)cc1F [Evogliptin M8, 4(R)-hydroxyevogliptin] | 0.1 ± 0.02 (0.05–0.13) | 10.4 ± 2.5 (6–17) μg·h/L | 0.6 ± 0.2 (0.3–1) μg/L | 0.09 ± 0.02 (0.04–0.13) | 10.3 ± 2.1 (6.8–14.7) μg·h/L | 0.6 ± 0.2 (0.4–1.1) μg/L |  |  |  |  |  |  |  |  |  |  |  | 
CC(C)(C)OC[C@@H]1C(=O)NCCN1C(=O)C[C@H](N)Cc1cc(F)c(F)cc1F [Evogliptin, evogliptin] |  |  |  |  |  |  | 91.1 ± 48.6 (31.4–265) μIU·h/mL | 53.1 ± 25.2 (16.3–124.2) μIU/mL | −19.2 ± 46.6 (−179.9–36.1) μIU·h/mL | −20.4 ± 35.5 (−142.5–21.7) μIU/mL | 114.7 ± 17.3 (83–164) mg/dL | 334.9 | −35.8 ± 39.2 (−137.6–18.5) mg·h/dL | −53.2 ± 32 (−162– −12) mg/dL | 46.9 ± 8.3 (28.4–62.4) L/h | 3.1 ± 0.7 (2.2–5.1) μg/L | 23.6 ± 5.9 | Diarrhea: number of subjects who reported adverse drug reactions (number of ADRs) ([2]; N = 35): 1 (1); Induction or inhibition of CYP enzymes (CYP enzymes): did not induce or inhibit CYP enzymes; feτ,ss, fraction excreted unchanged in urine during the dosing interval ([3]; EVO: evogliptin 5 mg once daily, urine 0–24 h, mean ± SD, N = 34): 19.1 ± 7.2 (6.7–43.9) %; CL renal [3]: 148 mL/min; CL renal ([3]; 5 mg): 140 mL/min; Gmax, maximum serum glucose level (serum glucose; healthy male subjects): 136.7 mg/dL; AUGC, area under the serum glucose-time curve (serum glucose; listed as EVO): 334.9 ± 31.7 (260–406.5) mg·h/dL; CLss/F [1, 7]: 45.6 ± 7.5 (26.5–56.1) L/h; Ctrough,ss [1, 8]: 3.3 ± 0.7 (2.2–5.6) μg/L; Day on which steady-state was achieved ([1]; evogliptin 5 mg once daily): 4 days; Tmax ([1]; human, plasma, oral): 3.5 h; AUC ([1]; human, plasma, oral, 5 mg): 113 ± 21.6 ng·h/mL; Cmax ([1]; human, plasma, oral, 5 mg): 6.7 ± 1.4 ng/mL; half-life ([1]; human, plasma, oral, 5 mg): 28.4 ± 8.9 h; Tmax, time to reach maximal plasma concentration ([4]; after oral administration): approximately 5 h
CCC1=C(C)CN(C(=O)NCCc2ccc(S(=O)(=O)NC(=O)NC3CCC(CO)CC3)cc2)C1=O (stereo not drawn) [Glimepiride M1, hydroxyglimepiride] | 0.39 ± 0.1 (0.19–0.62) | 652.6 ± 197.7 (387–1331.4) μg·h/L | 84.2 ± 19 (55.8–137) μg/L |  |  |  |  |  |  |  |  |  |  |  |  |  |  | MR, metabolic ratio (AUCτ,ss of metabolite/AUCτ,ss of parent) [1, 9]: 0.4 ± 0.11 (0.2–0.63); AUCτ,ss [1, 10]: 611.9 ± 180.7 (309.4–1179.5) μg·h/L; Cmax,ss [1, 10]: 81.3 ± 20.6 (47.7–135.3) μg/L
CCC1=C(C)CN(C(=O)NCCc2ccc(S(=O)(=O)NC(=O)N[C@H]3CC[C@H](C)CC3)cc2)C1=O [Glimepiride, glimepiride] |  |  |  |  |  |  | 141.7 ± 65.5 (40.7–318.2) μIU·h/mL | 86.4 ± 43.8 (29.7–248.4) μIU/mL | 17.9 ± 60.1 (−174.5–157.2) μIU·h/mL | 12.9 ± 45.2 (−109.2–122.1) μIU/mL | 94.7 ± 23.9 (44–140) mg/dL | 291.8 | −67.5 ± 60 (−179.6–69.4) mg·h/dL | −68.9 ± 25.1 (−129– −22) mg/dL | 2.5 ± 0.8 (1.2–4.5) L/h | 4.2 ± 6.3 (0–24.7) μg/L | 4.2 ± 2 | Number of AEs considered related to the investigational products ([2]; 35 subjects in safety assessment): five; Cold sweat: number of subjects who reported adverse drug reactions (number of ADRs) ([2]; N = 35): 1 (1); Dizziness: number of subjects who reported adverse drug reactions (number of ADRs) ([2]; N = 35): 1 (1); Hypoglycemia: number of subjects who reported adverse drug reactions (number of ADRs) ([2]; N = 35): 1 (1); Increased blood bilirubin: number of subjects who reported adverse drug reactions (number of ADRs) ([2]; N = 35): 1 (1); Nausea: number of subjects who reported adverse drug reactions (number of ADRs) ([2]; N = 35): 1 (1); AUGC, area under the serum glucose-time curve (serum glucose; listed as GLI): 291.8 ± 48.5 (216.1–429.6) mg·h/dL; CLss/F [1, 9]: 2.7 ± 1 (1.2–5.1) L/h; Ctrough,ss [1, 10]: 8.6 ± 10.9 (0–51.9) μg/L; AUC ([1]; human, plasma, oral, 4 mg): 1670 ± 624 ng·h/mL; Cmax ([1]; human, plasma, oral, 4 mg): 327 ± 98.5 ng/mL; half-life ([1]; human, plasma, oral, 4 mg): 4.7 ± 2.2 h; Tmax ([4]; after oral administration): ≤ 3 h; half-life [4]: 1.2 to 1.5 h
